Measured values taken from ChEMBL document CHEMBL4689842, “EUbOPEN Chemogenomics Library wave 1” (2021).
Values joined by “and” are separate entries in the source; they are usually repeats but may differ in a detail not shown here. Equal values may be shown once.

Tested on: HEK-293T
Assay: Multiplex assay against HEK293T;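 on Population Tubulin-Different-Phenotype (%): share of the cells with healthy nuclei that show this phenotype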
Assay type: toxicity, cell-based
Conditions: human
Method in brief: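 Live cells were stained at seeding with Hoechst33342, BioTracker Green Microtubule Cytoskeleton Dye, MitoTracker Red and Annexin V Alexa Fluor 680, then imaged on a CQ1 microscope at 37°C and 5% CO2 after compound addition. CellPathfinder machine-learning gating split cells into Hoechst high-intensity objects or normal cells. Normal cells were split into healthy, pyknosed or fragmented nuclei, and pyknosed cells into mitotic or apoptotic. Tubulin, mitochondrial-mass and membrane-permeability phenotypes are per cents of healthy-nucleus cells.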

[1] = 12 h, 1 µM, compound concentration 1 uM, replicate 1
[2] = 12 h, 1 µM, compound concentration 1 uM, replicate 2
[3] = 12 h, 10 µM, compound concentration 10 uM, replicate 1
[4] = 12 h, 10 µM, compound concentration 10 uM, replicate 2
[5] = 24 h, 1 µM, compound concentration 1 uM, replicate 1
[6] = 24 h, 1 µM, compound concentration 1 uM, replicate 2
[7] = 24 h, 10 µM, compound concentration 10 uM, replicate 1
[8] = 24 h, 10 µM, compound concentration 10 uM, replicate 2
[9] = 48 h, 1 µM, compound concentration 1 uM, replicate 1
[10] = 48 h, 1 µM, compound concentration 1 uM, replicate 2
[11] = 48 h, 10 µM, compound concentration 10 uM, replicate 1
[12] = 48 h, 10 µM, compound concentration 10 uM, replicate 2

CN1CCCC(n2nc(Cc3ccc(Cl)cc3)c3ccccc3c2=O)CC1.Cl (stereo not given) [AZELASTINE HYDROCHLORIDE]
Population Apoptotic (%) [1]: 50% | Population Fragmented Nuclei (%) [1]: 8% | Population Healthy Nuclei (%) [1]: 42% | Population Hoechst High Intensity Objects (%) [1]: 9% | Population Membrane Permeable-Phenotype (%) [1]: 3% | Population Mitochondria Different-Phenotype (%) [1]: 94% | Population Mitotic Cells (%) [1]: 49% | Population Normal (%) [1]: 90% | Population Pyknosed Nuclei (%) [1]: 50% | Population Tubulin-Different-Phenotype (%) [1]: 84% | Total Cell Count [1]: 333 | Population Apoptotic (%) [2]: 40% | Population Fragmented Nuclei (%) [2]: 6% | Population Healthy Nuclei (%) [2]: 24% | Population Hoechst High Intensity Objects (%) [2]: 5% | Population Membrane Permeable-Phenotype (%) [2]: 4% | Population Mitochondria Different-Phenotype (%) [2]: 61% | Population Mitotic Cells (%) [2]: 59% | Population Normal (%) [2]: 94% | Population Pyknosed Nuclei (%) [2]: 69% | Population Tubulin-Different-Phenotype (%) [2]: 68% | Total Cell Count [2]: 190 | Population Apoptotic (%) [3]: 82% | Population Fragmented Nuclei (%) [3]: 11% | Population Healthy Nuclei (%) [3]: 16% | Population Hoechst High Intensity Objects (%) [3]: 19% | Population Membrane Permeable-Phenotype (%) [3]: 2% | Population Mitochondria Different-Phenotype (%) [3]: 100% | Population Mitotic Cells (%) [3]: 17% | Population Normal (%) [3]: 80% | Population Pyknosed Nuclei (%) [3]: 72% | Population Tubulin-Different-Phenotype (%) [3]: 78% | Total Cell Count [3]: 289 | Population Apoptotic (%) [4]: 89% | Population Fragmented Nuclei (%) [4]: 5% | Population Healthy Nuclei (%) [4]: 23% | Population Hoechst High Intensity Objects (%) [4]: 4% | Population Membrane Permeable-Phenotype (%) [4]: 3% | Population Mitochondria Different-Phenotype (%) [4]: 98% | Population Mitotic Cells (%) [4]: 10% | Population Normal (%) [4]: 95% | Population Pyknosed Nuclei (%) [4]: 70% | Population Tubulin-Different-Phenotype (%) [4]: 56% | Total Cell Count [4]: 231 | Population Apoptotic (%) [5]: 56% | Population Fragmented Nuclei (%) [5]: 8% | Population Healthy Nuclei (%) [5]: 37% | Population Hoechst High Intensity Objects (%) [5]: 11% | Population Membrane Permeable-Phenotype (%) [5]: 3% | Population Mitochondria Different-Phenotype (%) [5]: 92% | Population Mitotic Cells (%) [5]: 43% | Population Normal (%) [5]: 88% | Population Pyknosed Nuclei (%) [5]: 54% | Population Tubulin-Different-Phenotype (%) [5]: 83% | Total Cell Count [5]: 353 | Population Apoptotic (%) [6]: 50% | Population Fragmented Nuclei (%) [6]: 7% | Population Healthy Nuclei (%) [6]: 49% | Population Hoechst High Intensity Objects (%) [6]: 4% | Population Membrane Permeable-Phenotype (%) [6]: 5% | Population Mitochondria Different-Phenotype (%) [6]: 66% | Population Mitotic Cells (%) [6]: 50% | Population Normal (%) [6]: 95% | Population Pyknosed Nuclei (%) [6]: 43% | Population Tubulin-Different-Phenotype (%) [6]: 74% | Total Cell Count [6]: 223 | Population Apoptotic (%) [7]: 82% | Population Fragmented Nuclei (%) [7]: 13% | Population Healthy Nuclei (%) [7]: 13% | Population Hoechst High Intensity Objects (%) [7]: 19% | Population Membrane Permeable-Phenotype (%) [7]: 0% | Population Mitotic Cells (%) [7]: 17% | Population Normal (%) [7]: 80% | Population Pyknosed Nuclei (%) [7]: 72% | Population Tubulin-Different-Phenotype (%) [7]: 59% | Total Cell Count [7]: 289 | Population Apoptotic (%) [8]: 93% | Population Fragmented Nuclei (%) [8]: 8% | Population Healthy Nuclei (%) [8]: 33% | Population Hoechst High Intensity Objects (%) [8]: 7% | Population Membrane Permeable-Phenotype (%) [8]: 4% | Population Mitochondria Different-Phenotype (%) [8]: 100% | Population Mitotic Cells (%) [8]: 6% | Population Normal (%) [8]: 92% | Population Pyknosed Nuclei (%) [8]: 58% | Population Tubulin-Different-Phenotype (%) [8]: 38% | Total Cell Count [8]: 230 | Population Apoptotic (%) [9]: 49% | Population Fragmented Nuclei (%) [9]: 14% | Population Healthy Nuclei (%) [9]: 42% | Population Hoechst High Intensity Objects (%) [9]: 14% | Population Membrane Permeable-Phenotype (%) [9]: 3% | Population Mitochondria Different-Phenotype (%) [9]: 72% | Population Mitotic Cells (%) [9]: 50% | Population Normal (%) [9]: 85% | Population Pyknosed Nuclei (%) [9]: 42% | Population Tubulin-Different-Phenotype (%) [9]: 70% | Total Cell Count [9]: 404 | Population Apoptotic (%) [10]: 47% | Population Fragmented Nuclei (%) [10]: 7% | Population Healthy Nuclei (%) [10]: 65% | Population Hoechst High Intensity Objects (%) [10]: 5% | Population Membrane Permeable-Phenotype (%) [10]: 6% | Population Mitochondria Different-Phenotype (%) [10]: 48% | Population Mitotic Cells (%) [10]: 52% | Population Normal (%) [10]: 94% | Population Pyknosed Nuclei (%) [10]: 26% | Population Tubulin-Different-Phenotype (%) [10]: 71% | Total Cell Count [10]: 324 | Population Apoptotic (%) [11]: 79% | Population Fragmented Nuclei (%) [11]: 20% | Population Healthy Nuclei (%) [11]: 6% | Population Hoechst High Intensity Objects (%) [11]: 27% | Population Membrane Permeable-Phenotype (%) [11]: 0% | Population Mitochondria Different-Phenotype (%) [11]: 100% | Population Mitotic Cells (%) [11]: 20% | Population Normal (%) [11]: 72% | Population Pyknosed Nuclei (%) [11]: 73% | Population Tubulin-Different-Phenotype (%) [11]: 38% | Total Cell Count [11]: 297 | Population Apoptotic (%) [12]: 89% | Population Fragmented Nuclei (%) [12]: 8% | Population Healthy Nuclei (%) [12]: 57% | Population Hoechst High Intensity Objects (%) [12]: 18% | Population Mitochondria Different-Phenotype (%) [12]: 99% | Population Mitotic Cells (%) [12]: 10% | Population Normal (%) [12]: 81% | Population Pyknosed Nuclei (%) [12]: 34% | Population Tubulin-Different-Phenotype (%) [12]: 15% | Total Cell Count [12]: 231

Cn1c(-c2csc(C3CCN(CC4=NC5N=CC=CC5N4)CC3)n2)nc2ccccc21 (stereo not given) [BAY-070]
Population Apoptotic (%) [3]: 19% and 14% | Population Fragmented Nuclei (%) [3]: 25% and 9% | Population Healthy Nuclei (%) [3]: 48% and 56% | Population Hoechst High Intensity Objects (%) [3]: 16% and 14% | Population Membrane Permeable-Phenotype (%) [3]: 5% and 3% | Population Mitochondria Different-Phenotype (%) [3]: 5% and 8% | Population Mitotic Cells (%) [3]: 80% and 85% | Population Normal (%) [3]: 83% and 85% | Population Pyknosed Nuclei (%) [3]: 26% and 33% | Population Tubulin-Different-Phenotype (%) [3]: 7% and 10% | Total Cell Count [3]: 591 and 756 | Population Apoptotic (%) [4]: 15% and 10% | Population Fragmented Nuclei (%) [4]: 3% and 6% | Population Healthy Nuclei (%) [4]: 82% and 88% | Population Hoechst High Intensity Objects (%) [4]: 5% and 2% | Population Membrane Permeable-Phenotype (%) [4]: 1% | Population Mitochondria Different-Phenotype (%) [4]: 21% | Population Mitotic Cells (%) [4]: 84% and 89% | Population Normal (%) [4]: 94% and 97% | Population Tubulin-Different-Phenotype (%) [4]: 14% and 5% | Total Cell Count [4]: 1063 and 1470 | Population Apoptotic (%) [7]: 15% and 24% | Population Fragmented Nuclei (%) [7]: 10% and 21% | Population Healthy Nuclei (%) [7]: 63% and 62% | Population Hoechst High Intensity Objects (%) [7]: 9% and 10% | Population Membrane Permeable-Phenotype (%) [7]: 6% | Population Mitochondria Different-Phenotype (%) [7]: 7% and 4% | Population Mitotic Cells (%) [7]: 84% and 75% | Population Normal (%) [7]: 90% and 89% | Population Pyknosed Nuclei (%) [7]: 25% and 16% | Total Cell Count [7]: 694 and 578 | Population Apoptotic (%) [8]: 9% and 17% | Population Fragmented Nuclei (%) [8]: 14% and 5% | Population Healthy Nuclei (%) [8]: 83% and 87% | Population Hoechst High Intensity Objects (%) [8]: 2% and 5% | Population Membrane Permeable-Phenotype (%) [8]: 5% | Population Mitochondria Different-Phenotype (%) [8]: 1% and 11% | Population Mitotic Cells (%) [8]: 90% and 82% | Population Normal (%) [8]: 97% and 94% | Total Cell Count [8]: 2202 and 1248
